Assay results reported in ChEMBL document CHEMBL1145838, “Bioactive peptidic analogues and cyclostereoisomers of the minimal antinociceptive histogranin fragment-(7-10)” (J Med Chem, 2003).
Square brackets hold non-standard residues; d marks the D form. Peptide text beside a SMILES is read from it. Phe(4-Cl) = N[C@@H](Cc1ccc(Cl)cc1)C(=O)O

Legend:
Mus musculus [1] = species: Mus musculus; assay: Compound was tested for antinociceptive potency using mouse writhing pain assay; assay type: functional
How it was run: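 Male Swiss Webster mice, 20–25 g, given peptide icv (10 μL in sterile water) or i.v.; 5 min later 1.0% AcOH (10 mL/kg) i.p. Doses 0, 0.25–50 nmol. Writhes counted for 10 min; % analgesia relative to vehicle controls, 10 mice per dose. AD50 and potency ratio with 95% CL by Litchfield–Wilcoxon.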

Rattus norvegicus = species: Rattus norvegicus; assay: Compound was tested for inhibition against [3H]raclopride to Rat brain membranes; assay type: functional, Membrane
How it was run: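 Rat brain membranes (male Wistar, 250–300 g; 0.8 mg protein) in 5 mM Tris-HCl pH 7.4, incubated with 2.5 nM [3H]raclopride for 60 min at 22 °C alongside 9–12 peptide concentrations (10⁻¹⁰–10⁻⁴ M). Nonspecific binding defined with 10 μM (+)butaclamol. IC50 by nonlinear least-squares fit; mean ± SE of ≥3 experiments run in duplicate.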

Mus musculus [2] = assay: Lack of Motor Effect measured as the time taken by the mice to remain on the rotarod after 30 min interval of icv administration of compound; assay type: functional
How it was run: (§1)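 Male Swiss Webster mice pre-screened on a 2.5 cm rod at 8 rpm (two 1-min rounds; fallers excluded). Peptides (10 or 2.5 nmol) or water vehicle given icv, then mice placed on the rod for 2 min. Time on rod recorded as mean ± SE, groups of 10; Student's t-test.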

Mus musculus [3] = assay: Lack of Motor Effect measured as the time taken by the mice to remain on the rotarod after 60 min interval of icv administration of compound; assay type: functional; how it was run: as §1
Mus musculus [4] = assay: Lack of Motor Effect measured as the time taken by the mice to remain on the rotarod after 15 min interval of icv administration of compound; assay type: functional; how it was run: as §1

`NC(=O)CC[C@@H]1NC(=O)CNC(=O)[C@H](CCCN=C(N)N)NC(=O)[C@H](Cc2ccc(O)cc2)NC1=O` showed an AD50 (Mus musculus [1]) of 2.26 nmol mouse-1 and an IC50 (Rattus norvegicus) of 4.91 µM.
For `NC(=O)CC[C@H]1NC(=O)CNC(=O)[C@@H](CCCN=C(N)N)NC(=O)[C@H](Cc2ccc(O)cc2)NC1=O`, the AD50 (Mus musculus [1]) was 4.21 nmol mouse-1 and the IC50 (Rattus norvegicus) was 6.75 µM.
For `N=C(N)NCCC[C@H]1NC(=O)[C@H](Cc2ccc(O)cc2)NC(=O)[C@H](Cc2ccc(N)cc2)NC(=O)CNC1=O` [listing 1 of 2 here], the IC50 (Rattus norvegicus) was 3.52 µM.
`N=C(N)NCCC[C@H]1NC(=O)[C@H](Cc2ccc(O)cc2)NC(=O)[C@H](Cc2ccc(N)cc2)NC(=O)CNC1=O` [listing 2 of 2 here] gave an AD50 (Mus musculus [1]) of 2.52 nmol mouse-1.
Work on `C[C@@H]1NC(=O)CNC(=O)[C@@H](CCCN=C(N)N)NC(=O)[C@H](Cc2ccc(O)cc2)NC1=O` [listing 1 of 2 here] yielded an IC50 (Rattus norvegicus) of 2.33 µM.
`C[C@@H]1NC(=O)CNC(=O)[C@@H](CCCN=C(N)N)NC(=O)[C@H](Cc2ccc(O)cc2)NC1=O` [listing 2 of 2 here] gave an AD50 (Mus musculus [1]) of 1.35 nmol mouse-1, a Time (Mus musculus [2]) of 120 and a Time (Mus musculus [3]) of 120. For the same molecule, the Time (Mus musculus [4]) was 107.
With `NC(=O)CC[C@H]1NC(=O)CNC(=O)[C@H](CCCN=C(N)N)NC(=O)[C@H](Cc2ccc(O)cc2)NC1=O` the AD50 (Mus musculus [1]) was 3.65 nmol mouse-1 and the IC50 (Rattus norvegicus) was 4.12 µM.
`C[C@@H]1NC(=O)[C@@H](CCC(N)=O)NC(=O)CNC(=O)[C@H](CCCN=C(N)N)NC1=O` showed an AD50 (Mus musculus [1]) of 7.05 nmol mouse-1 and an IC50 (Rattus norvegicus) of 12.5 µM.
`C[C@@H]1NC(=O)[C@@H](CCC(N)=O)NC(=O)CNC(=O)[C@@H](CCCN=C(N)N)NC1=O` gave an AD50 (Mus musculus [1]) of 13.3 nmol mouse-1.
Work on `C[C@H](NC(=O)[C@H](CCC(N)=O)NC(=O)CN)C(=O)N[C@@H](CCCN=C(N)N)C(=O)O` (H-GQAR-OH) yielded an AD50 (Mus musculus [1]) of 3.42 nmol mouse-1.
Molecule `NCC(=O)N[C@@H](CCC(N)=O)C(=O)NCC(=O)N[C@@H](CCCN=C(N)N)C(=O)O` (H-GQGR-OH) has an AD50 (Mus musculus [1]) of 25.9 nmol mouse-1.
Molecule `N=C(N)NCCC[C@H]1NC(=O)[C@H](Cc2ccc(O)cc2)NC(=O)[C@H](Cc2ccc(Cl)cc2)NC(=O)CNC1=O` (cyclo(G[Phe(4-Cl)]Y[dR])) [listing 1 of 2 here] has an IC50 (Rattus norvegicus) of 0.89 µM.
With `N=C(N)NCCC[C@H]1NC(=O)[C@H](Cc2ccc(O)cc2)NC(=O)[C@H](Cc2ccc(Cl)cc2)NC(=O)CNC1=O` (cyclo(G[Phe(4-Cl)]Y[dR])) [listing 2 of 2 here] the AD50 (Mus musculus [1]) was 0.17 nmol mouse-1, the Time (Mus musculus [2]) was 115.8 and the Time (Mus musculus [3]) was 110.2. For the same molecule, the Time (Mus musculus [4]) was 104.1.
